This is an account of results in ChEMBL document CHEMBL1177746, “Labdanes and sucrose esters from Physalis sordida” (J Nat Prod, 2010).

For assay [1], the system named is Mus musculus. In words: Antiinflammatory activity in NIH mouse assessed as inhibition of TPA-induced mouse ear edema measured per ear administered to right ear relative to untreated control. The assay is classed as functional, organism-based. Summed up:
(§1)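 Male NIH mice, groups of 5-8, anaesthetized with Sedaphorte. Right ear got TPA 2.5 μg in 10 μL EtOH, split across both faces; left ear got EtOH only. 10 min later, test compound at 0.1 to 1.0 μmol in 20 μL Me₂CO-CH₂Cl₂ (1:1) was applied to the right ear; controls got vehicle only. Sacrificed at 4 h; a 7 mm plug was taken from each ear.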

The test system of assay [2] is Mus musculus. In words: Antiinflammatory activity in NIH mouse assessed as inhibition of TPA-induced mouse ear edema at 1 umol/ear administered to right ear relative to untreated control. The format is functional. Summed up: as §1

For the compound `CCCCCCCCCCCC(=O)O[C@H]1[C@@H](O[C@]2(COC(C)=O)O[C@H](CO)[C@@H](O)[C@@H]2O)O[C@H](CO)[C@@H](O)[C@@H]1OC(=O)C(C)C`, in the assay with Mus musculus [1], the IC50 worked out at 0.34 µmol/ear.
Take `C=C1[C@H](O)C[C@H]2C(C)(C)CCC[C@]2(C)[C@H]1C[C@@H](O)/C(C)=C/CO` [PHYSORDIN]: the IC50 in the assay with Mus musculus [1] is 0.63 µmol/ear. In the assay on Mus musculus [2], the “inhibition (INH)” value turned out to be 64.3%.
The matching figures for `CC1=CC[C@H]2C(C)(C)CCC[C@]2(C)[C@H]1C[C@@H](O)/C(C)=C/CO` [PHYSACOZTOMATIN]: 0.49 µmol/ear and 65.8%.
As to `CCCCCCCCCCCC(=O)O[C@H]1[C@@H](O[C@]2(COC(C)=O)O[C@H](CO)[C@@H](O)[C@@H]2OC(=O)C(C)C)O[C@H](CO)[C@@H](O)[C@@H]1OC(=O)C(C)C`, the IC50 with Mus musculus [1] came to 0.26 µmol/ear.
Regarding `C=C1[C@H](OC(C)=O)C[C@H]2C(C)(C)CCC[C@]2(C)[C@H]1C[C@@H](OC(C)=O)/C(C)=C/COC(C)=O`, the “inhibition (INH)” value in the assay on Mus musculus [2] worked out at 29.4%.
As to `CCCCCCCCCCCC(=O)O[C@H]1[C@@H](O[C@]2(CO)O[C@H](CO)[C@@H](O)[C@@H]2OC(=O)C(C)C)O[C@H](CO)[C@@H](O)[C@@H]1OC(=O)C(C)C`, in the assay on Mus musculus [1], the IC50 was determined as 0.35 µmol/ear.
As to `CCCCCCCCCCCC(=O)O[C@H]1[C@@H](O[C@]2(CO)O[C@H](CO)[C@@H](O)[C@@H]2O)O[C@H](CO)[C@@H](O)[C@@H]1OC(=O)C(C)C`, the IC50 in the assay with Mus musculus [1] is 0.24 µmol/ear.
For `CC(=O)O[C@H](C[C@H]1C(C)=CC[C@H]2C(C)(C)CCC[C@]12C)/C(C)=C/CO`, the “inhibition (INH)” value in the assay on Mus musculus [2] is recorded as 25.4%.
